Reference: ChEMBL document CHEMBL1142583, “Cytotoxic flavonol glycosides from Triplaris cumingiana” (2005)
Values after ≈ are worked out from the molar mass of the structure shown.

Experiments:
Assay type in all cases: functional
MCF7 = assay: Cytotoxicity against human MCF7 cell
How it was run: (§1)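 Human cancer cell panel: MCF-7 (breast), H-460 (lung) and SF-268 (central nervous system), run by the Monks et al. protocol; adriamycin served as the reference compound.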

NCI-H460 = assay: Cytotoxicity against human H460 cells; how it was run: as §1
SF-268 = assay: Cytotoxicity against human SF-268 cells; how it was run: as §1

| SMILES | GI50 (MCF7) [µg/mL] | GI50 (NCI-H460) [µg/mL] | GI50 (SF-268) [µg/mL] |
| --- | --- | --- | --- |
| O=C(OC[C@H]1O[C@@H](Oc2c(-c3ccc(O)c(O)c3)oc3cc(O)cc(O)c3c2=O)[C@H](O)[C@@H](O)[C@@H]1O)c1cc(O)c(O)c(O)c1 | > 10 | > 10 | > 10 |
| O=C(OC[C@H]1O[C@@H](Oc2c(-c3ccc(O)c(O)c3)oc3cc(O)cc(O)c3c2=O)[C@H](O)[C@@H](O)[C@@H]1OC(=O)c1cc(O)c(O)c(O)c1)c1cc(O)c(O)c(O)c1 | > 10 | 3 (≈ 3.9 µM) | > 10 |
| O=c1c(O)c(-c2ccc(O[C@@H]3O[C@@H](CO)[C@H](O)[C@H]3O)c(O)c2)oc2cc(O)cc(O)c12 | 9.1 (≈ 21 µM) | 7.3 (≈ 16.8 µM) | > 10 |
| O=C(OC[C@@H]1O[C@@H](Oc2c(-c3ccc(O)cc3)oc3cc(O)cc(O)c3c2=O)[C@H](O)[C@H]1O)c1cc(O)c(O)c(O)c1 | 9 (≈ 15.8 µM) | > 10 | > 10 |
| O=C(OC[C@@H]1O[C@@H](Oc2c(-c3ccc(O)c(O)c3)oc3cc(O)cc(O)c3c2=O)[C@H](O)[C@H]1O)c1cc(O)c(O)c(O)c1 | 1.4 (≈ 2.39 µM) | 1.2 (≈ 2.05 µM) | 2.3 (≈ 3.92 µM) |
